Compound activity (PubChem)
Compounds with a hit are over-represented: about 2.6% of the library has one in this group of screens.
STEP inh: blocks human striatal-enriched tyrosine phosphatase; P54829; recombinant STEP, OMFP fluorogenic substrate, fluorescence; inhibition, % at 20 µM; actives 0.25% (n = 360,000); AID 588621;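 active = inhibition at 20 µM, scaled per plate between control wells, above about 37%, limit read from the data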;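 note: 0% = DMSO with enzyme and substrate and 100% = substrate only without enzyme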
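Test system: STEP tyrosine phosphatase / Reagent: OMFP at 25 µM / Doses: 20 µM, 1% DMSO / Read-out: percent inhibition scaled to no-enzyme and uninhibited-enzyme controls, plate-pattern corrected / Detection: FITC-channel fluorescence of OMFP product / Medium: Bis-Tris buffer pH 6.0, 2.5 mM DTT, 0.005% Tween 20 / Schedule: 20 min at room temperature, dark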
LMPTP block: LMPTP (human) inhibition | P24666 | recombinant LMPTP-A, OMFP fluorogenic substrate, fluorescence intensity | inhibition, % at 20 µM | actives 0.22% (n = 360,000);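 active = compounds that cut the enzyme signal by at least half of the control window in the single-dose screen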;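 note: plate controls were DMSO wells with enzyme plus substrate for no effect and substrate without enzyme for full effect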
Target sequence (P24666 whole entry, looked up): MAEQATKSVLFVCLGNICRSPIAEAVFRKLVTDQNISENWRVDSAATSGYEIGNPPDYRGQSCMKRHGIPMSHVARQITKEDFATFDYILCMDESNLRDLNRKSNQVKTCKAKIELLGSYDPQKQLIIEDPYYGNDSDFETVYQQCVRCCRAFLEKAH
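Assay system: LMPTP-A enzyme. Input: 0.625 nM LMPTP-A final. Probe or stimulus: 400 µM OMFP. Compound dosing: single 20 µM dose. Schedule: 50 min dark incubation at room temperature. Detection: fluorescence intensity of OMFP turnover product. Read-out: percent inhibition versus substrate-only and uninhibited controls. Benchmarks: no-enzyme low control, uninhibited high control.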
rCAG binder: binds r(CAG) RNA repeats. r(CAG) RNA repeat, TO-PRO-1 dye displacement fluorescence. inhibition, % at 3 µM. actives 1.3% (n = 370,000). AID 651821;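 active = inhibition above the plate cutoff, the mean of all test compounds on that plate plus 3 SD, cut at about 35% in these data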;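 note: 0% = DMSO alone and 100% = 100 µM mitoxantrone as full dye displacement; higher means more dye released from RNA so lower well fluorescence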
NadD inh: blocks S. aureus nicotinate mononucleotide adenylyltransferase; purified NadD enzyme, colorimetric absorbance read-out; inhibition, % at 20 µM; actives 0.78% (n = 360,000); in the data active = inhibition above about 26%
Scp1 inh: inhibitors of human Scp-1 phosphatase; Recombinant Scp1, phosphopeptide, malachite green phosphate absorbance; inhibition, % at 20 µM; actives 0.88% (n = 340,000);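 active = inhibition above about 50% at 20 µM, limit read from the data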;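 note: plate controls were DMSO wells with enzyme for no effect and wells lacking enzyme for full effect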
Target sequence (Q9GZU7 76-261 limits assumed): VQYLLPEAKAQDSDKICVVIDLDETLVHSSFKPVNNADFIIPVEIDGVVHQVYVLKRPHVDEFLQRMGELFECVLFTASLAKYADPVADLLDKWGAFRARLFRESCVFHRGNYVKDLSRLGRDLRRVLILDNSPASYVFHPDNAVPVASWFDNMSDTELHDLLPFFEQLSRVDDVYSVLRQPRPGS
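Material: truncated SCP-1 phosphatase (76-261aa) / Buffer or medium: 50 mM Tris acetate pH 5.5, 0.005% Tween-20, 10 mM MgCl2 / Compound dosing: one concentration, 20 µM, with 1.0% DMSO / Incubation: 45 min room-temperature reaction, 5 min colour, 30 min stabiliser / Detection: colorimetric free-phosphate detection, absorbance 630 nm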
Scp-1 conf: confirmation of human Scp-1 phosphatase inhibitors; shares compounds with Scp1 inh; inhibition, % at 20 µM; actives 61% (n = 2,500); AID 540281; recombinant SCP-1 catalytic domain, phosphate release, malachite green absorbance;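 note: plate controls were DMSO with enzyme for no effect and buffer wells lacking enzyme for full effect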
MG interference: colorimetric interference in Scp-1 counter-screen. 2,500 tested, under 10 active. shares compounds with Scp1 inh. AID 540313. Colorimetric interference counterscreen, malachite green absorbance 630 nm. apparent inhibition (interference), % at 20 µM;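 note: compounds added after enzyme reaction finished so only phosphate colour detection is probed; plate controls were DMSO wells with completed Scp-1 reaction for no effect and substrate wells lacking enzyme for full effect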
Scp-1 Tm shift: validation of human Scp-1 inhibitors by thermal shift binding; shares compounds with Scp1 inh; Recombinant SCP1, Sypro Orange thermal shift Tm; thermal shift relative to vanadate control, % at 40 µM; actives 25% (n = 1,500);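 active = substances whose mean melting-temperature shift, as a percentage of the reference inhibitor's shift, reaches about 5.3%, limit read from the data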;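 note: 0% = Tm of DMSO wells and 100% = Tm with sodium orthovanadate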
Starred values were filed as active, the others as inactive; x = not tested or not shown.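 Rule for the calls, unless noted: active = inhibition of at least 30% at 20 µM; inactive = the rest.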

SMILES	STEP inh	LMPTP block	rCAG binder	NadD inh	Scp1 inh	Scp-1 conf	MG interference	Scp-1 Tm shift
C[C@@H]1COc2cc(Br)ccc2S(=O)(=O)N1Cc1cn(Cc2ccccc2)nn1	x	x	3	x	x	x	x	x
CC(CS(=O)(=O)c1ccc2c(c1)NC(=O)CS2)C(=O)NCc1ccccc1Cl (stereo not drawn)	5	2	14	-4	76*	81*	6	4
O=C(CNC(=O)c1ccc(Cl)cc1)N/N=C/C=C/c1ccccc1	3	5	0	0	84*	8	-11	x
Cc1ccc(Cn2nnc3c(=O)[nH]c(C4CCN(S(=O)(=O)c5ccc(C)cc5)CC4)nc32)cc1	-1	3	8	22	-6	x	x	x
CCOC(=O)CC1=C(C(=O)OCC)C(c2cccnc2)C(C#N)=C(N)O1 (stereo not drawn)	-3	1	-1	0	-2	x	x	x
CC1=NN(C(N)=S)C(=O)C1N=Nc1c(C)cc(C)cc1C (stereo not drawn)	3	2	5	9	-3	x	x	x
COc1cccc(OCC(C)CN2CCC(C(O)(c3ccccc3)c3ccccc3)CC2)c1 (stereo not drawn)	x	x	13	x	x	x	x	x
Cn1nc2c(c1C(=O)O)CCCC2	-6	0	-1	3	60*	67*	1	-5
O=C(Cn1ncc(Cl)c(Cl)c1=O)NC1CCS(=O)(=O)C1 (stereo not drawn)	1	0	10	-4	88*	69*	-8	-11
COc1ccccc1CCn1cnc(-c2ccccc2OC)c1CC(C)C	x	x	1	x	x	x	x	x
CCOC(=O)CN1C(=O)N[C@H](c2ccc(Br)cc2)C(C(C)=O)=C1C	-4	-2	5	-3	76*	18	1	x
O=C(CCCC(=O)Nc1cccc(Br)c1)N/N=C/c1cc([N+](=O)[O-])ccc1O	-2	2	26	1	56*	67*	-10	7.4*
CCCc1nc2scc(-c3ccccc3)c2c(=O)n1N	-1	0	2	-2	-7	x	x	x
O=C(NCCc1nc2ccccc2[nH]1)c1ccc(Br)o1	1	1	2	-4	61*	-2	-11	x
Cc1cc(Br)ccc1OCC(=O)NNC(=O)c1ccc(NC(=O)C2CC2)cc1	-1	5	1	-4	61*	9	-10	x
CCCC1CCC2(CCC(=O)N2CCO)CC1 (stereo not drawn)	x	x	2	x	x	x	x	x
O=C(N/N=C/c1ccncc1)c1cc(-c2ccc(Br)s2)[nH]n1	-2	1	6	12	6	x	x	x
O=c1[nH]c(/C=C\c2ccc(O)c(O)c2)nc(O)c1[N+](=O)[O-]	5	-1	1	2	23	45*	-2	6.2*
Cc1csc2ncc(C(=O)N3CCCc4ccccc43)c(=O)n12	0	1	-1	3	87*	-16	-18	x
C[C@H](CO)N1C[C@H](C)[C@@H](CN(C)Cc2ccncc2)Oc2c(NS(=O)(=O)c3cn(C)cn3)cccc2C1=O	0	-1	2	5	57*	4	-9	x
O=C(NCc1ccc2c(c1)OCO2)C1CC(=O)N(CCc2ccccc2)C1 (stereo not drawn)	6	-2	3	-1	-10	-8	-8	x
CCN(CC)c1nc(N)c2c(N)nc3c(c2c1C#N)CC(c1ccccc1)O3 (stereo not drawn)	-2	0	27	4	8	x	x	x
CC(=O)Nc1cccc(NC(=O)CSc2ccc(-c3ccco3)nn2)c1	1	5	7	-6	70*	1	-21	x
CC(C)C[C@H]1COc2cc(Br)ccc2S(=O)(=O)N1Cc1cn(CCC2OCCO2)nn1	x	x	1	x	x	x	x	x
C=CCN1C(=O)[C@@H](CC(=O)N2CCC(c3ccccc3)CC2)[C@]2(C(=O)OCC)CCCCC/C=C/12	x	x	2	x	x	x	x	x
SMILES	STEP inh	LMPTP block	rCAG binder	NadD inh	Scp1 inh	Scp-1 conf	MG interference	Scp-1 Tm shift
Cc1ccccc1CN1CCCCC(NC(=O)c2c(F)cccc2F)C1=O (stereo not drawn)	x	x	0	x	x	x	x	x
COc1ccc(/C=N/NC(=O)C(Cc2c[nH]c3ccccc23)NC(=O)OCC(C)C)cc1[N+](=O)[O-] (stereo not drawn)	-1	-1	4	9	65*	-11	-13	x
CC1(C)NC(=O)N(CCCCOc2cccc(C(F)(F)F)c2)C1=O	1	-2	-8	-2	-4	-4	-8	x
CCN1CCCCC(NC(=O)c2ccccc2C)C1=O (stereo not drawn)	x	x	-1	x	x	x	x	x
O=C(NNC(=S)Nc1cccc(C(F)(F)F)c1)c1ccccc1Cl	2	-2	25	1	4	x	x	x
O=C(/C=C/c1ccco1)NCC(=O)N/N=C/c1ccc([N+](=O)[O-])cc1	4	38	11	11	76*	79*	-3	6.6*
Nc1[nH]c(C(=O)c2ccccc2)c(-c2cccc3ccccc23)c1C(=O)NC1CCCCC1	x	x	7	x	x	x	x	x
CN1OC[C@@H]2CN(C(=O)c3ccc(C#N)cc3)[C@H](c3cccc(Br)c3)C[C@@H]21	x	x	2	x	x	x	x	x
CCOc1ccc(NC(=O)c2cc3cc4ccc(OC)cc4nc3o2)cc1	32	22	-2	-5	55*	41*	-10	-7
N=c1nc2n(cc1F)C1OC(CO)C(O)C1O2 (stereo not drawn)	-2	1	0	1	72*	-1	-7	x
CCc1nc2nc(C)c(NS(=O)(=O)c3ccc(Cl)cc3)c(=O)n2[nH]1	7	-1	3	-2	-5	x	x	x
CCCC(=O)N1CCC(C(=O)NC2CCCc3ccccc32)CC1 (stereo not drawn)	x	x	2	x	x	x	x	x
COc1ccc(S[C@]2(C(=O)N3CCOCC3)CC(=O)N(c3ccc(C#N)cc3)[C@@H]2c2ccc(OC)cc2)cc1	x	x	7	x	x	x	x	x
O=C1CC2CCCN2C=C1I (stereo not drawn)	-3	-3	-1	6	97*	87*	-11	-23
COC(=O)C[C@H]1CC[C@@H]2[C@H](COc3ccc(NC(=O)c4cccc(F)c4)cc3C(=O)N2C)O1	x	x	0	x	x	x	x	x
CC[n+]1c(C)cc(C)n1-c1ccccc1	0	0	-5	16	95*	92*	-9	-7
Cc1cc(NS(=O)(=O)c2ccc(NC(=S)NC(=O)c3ccc(C(C)(C)C)cc3)cc2)no1	-3	1	7	16	-11	x	x	x
CC1CCc2c(sc(NC(=O)c3ccc(Cn4cc([N+](=O)[O-])cn4)o3)c2C#N)C1 (stereo not drawn)	2	5	30	14	71*	61*	-22	6.4*
